Source: PubChem
Hits are enriched below; roughly 2% of the tested compounds scored in any of these assays.
EBI2 block – EBI2 receptor antagonists, beta-arrestin recruitment, primary screen, cell-based, luminescence, 7a,25-OHC stimulation, uHTS. G-protein coupled receptor 183 (Homo sapiens), P32249. 7a,25-OHC stimulated. inhibition, % at 5 µM. 0.81% of 360,000 active. AID 651636, 2012; in the data active means inhibition above about 38%;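 further: enzyme fragment complementation signal reports receptor beta-arrestin coupling in cells; 0% = agonist plus DMSO wells and 100% = wells without agonist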
CXCR6 block – CXCR6 receptor inhibitors, primary screen, cell-based, beta-arrestin, luminescence, CHO-K1 PathHunter, 1536-well | inhibition, % at 20 µM | 0.36% of 360,000 active; in the data active means inhibition above about 34%, passing the limit was not always enough;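 further: antagonist mode with CXCL16 agonist at 10 nM final; 0% = 10 nM CXCL16 with DMSO and 100% = unstimulated wells without agonist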
APJ antagonist – antagonists of human apelin receptor APJ, primary screen, CHO-K1 cells, beta-arrestin complementation, luminescence. 0.32% of 330,000 active. inhibition, % at 20 µM;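 active means inhibition above about 40% at 20 µM, limit read from the data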;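 further: cells challenged with 10 nM apelin-13 agonist together with compound; plate controls were apelin-13 plus DMSO wells for no effect and DMSO wells lacking apelin-13 for full effect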
CCR6 antag – CCR6 receptor antagonists, primary screen, cell-based, CHO-K1, luminescence, beta-arrestin, uHTS | CHO-K1 CCR6 PathHunter beta-arrestin, CCL20-stimulated | inhibition, % at 20 µM | 0.49% of 340,000 active | AID 493098, 2011;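 active means compounds whose inhibition of the agonist-driven luminescence signal at 20 µM reaches about 50%, limit read from the data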;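 further: cells stimulated with CCL20 at 14 nM final; plate controls were DMSO with CCL20 for no effect and DMSO without agonist for full effect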
Target sequence (P51684 whole entry, looked up): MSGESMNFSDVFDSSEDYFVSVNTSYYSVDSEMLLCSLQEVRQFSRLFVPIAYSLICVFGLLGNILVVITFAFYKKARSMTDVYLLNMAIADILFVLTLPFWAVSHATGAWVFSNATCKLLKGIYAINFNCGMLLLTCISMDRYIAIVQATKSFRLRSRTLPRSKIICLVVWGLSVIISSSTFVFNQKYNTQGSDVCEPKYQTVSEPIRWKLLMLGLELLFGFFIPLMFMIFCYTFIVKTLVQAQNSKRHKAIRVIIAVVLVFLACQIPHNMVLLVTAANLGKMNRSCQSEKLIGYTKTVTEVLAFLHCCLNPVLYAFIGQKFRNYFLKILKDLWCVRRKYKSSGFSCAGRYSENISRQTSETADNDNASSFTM
GAA850 FXN act – FXN promoter activators, primary screen, cell-based, luciferase luminescence, HEK293 lucGAA850; HEK293 lucGAA850 FXN promoter luciferase reporter, 24 h; percent of 10 µM SAHA response; 0.56% of 360,000 active; activation, % at 6 µM;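 active means activation above the average of all compounds screened plus 3 SD, cutoff fixed separately per campaign, cut at about 7.5% in these data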;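 further: 0% = DMSO wells and 100% = 10 µM SAHA wells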
APJ agonist – agonists of human apelin receptor APJ, primary screen, CHO-K1 cells, PathHunter beta-arrestin, luminescence | 0% DMSO wells, 100% apelin | activation, % at 20 µM | 0.11% of 330,000 active | AID 2520, 2010;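 active means activation more than six SD over the plate average, tested at 20 µM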;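 further: 0% = DMSO alone and 100% = apelin-13 at 10 nM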
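Incubation: overnight seeding, 90 min compound at 25 °C, 1 h detection; test system: PathHunter CHO-K1 APJ (AGTRL-1) beta-arrestin reporter cells; amount: 1000 cells/well; doses: one dose, 20 µM compound, 1% DMSO; measured by: beta-gal luminescence; measure: agonist-driven arrestin binding to APJ; benchmarks: negative DMSO alone, positive Apelin-13 at 10 nM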
GAA30 counter – GAA30 FXN promoter activators, confirmation, counter-screen for GAA850 frataxin promoter activator project, cell-based, luminescence, HEK293, lucGAA30, triplicate. activation, % at 6 µM. HEK293 lucGAA30 FXN promoter luciferase, 24 h; DMSO = 0%, 5 µM ipriflavone = 100%. AID 588350, 2011. shares compounds with GAA850 FXN act. 66% of 1,900 active;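 active means mean activation above the mean of solvent-only control wells plus 3 SD, cut at about 22% in these data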;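 further: counterscreen of GAA850 promoter hits where activity marks nonselective or luminescence artifacts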
GAA850 confirm – FXN GAA850 promoter activators in reporter cells, confirmation, cell-based, luminescence, HEK293 lucGAA850, triplicate; activation, % at 6 µM; shares compounds with GAA850 FXN act; HEK293 lucGAA850 FXN promoter luciferase reporter, 24 h; 100% = activation by SAHA; 86% of 1,900 active;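 active means mean activation above a set limit taken from the primary screen, cut at about 8% in these data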;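 further: 0% = DMSO wells and 100% = 10 µM SAHA wells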
An asterisk follows results filed as active; x = not tested or not shown.

SMILES | EBI2 block | CXCR6 block | APJ antagonist | CCR6 antag | GAA850 FXN act | APJ agonist | GAA30 counter | GAA850 confirm
Cc1c(-c2nc(N)nc(Nc3ccccc3F)n2)oc2ccccc12 | 5 | -10 | 5 | -11 | 14* | 0 | 112* | 48*
O=C(/C=C\c1ccccc1OC(=O)c1ccccc1F)c1cc2ccccc2o1 | 45* | 16 | 34 | 42 | 10* | 2 | 94* | 29*
Cc1ccc(N(O)C(=O)NCCCCNC(=O)N(O)c2ccc(C)cc2)cc1 | -16 | -10 | -24 | -5 | 7.7* | 5 | 59* | 21*
CCN1CCN(CCc2nc3cc([N+](=O)[O-])ccc3n2C)CC1 | -6 | -18 | 2 | 4 | 1 | -6 | x | x
O=C(/C=C/c1ccc(N2CCC(c3ccccc3)=N2)cc1)c1ccccc1 | x | x | 5 | 11 | x | -2 | x | x
Cc1cc(Cl)c2oc(C(=O)N3CCOCC3)c(C)c2c1 | -3 | 10 | x | x | 3 | x | x | x
C[n+]1c2cc(N)ccc2cc2ccc(N)cc21 | -7 | -4 | x | 1 | 20* | x | 16 | 138*
CC1(Cc2ccc(Cl)cc2)C(=O)Nc2ccc(S(=O)(=O)NC3CCCCC3)cc21 (centres undefined) | 0 | -13 | x | x | 8.3* | x | -11 | 1
CCCCOP(=O)(c1ccc(N(C)C)cc1)C(O)c1c(Cl)cccc1Cl (centres undefined) | 0 | 5 | -10 | 17 | 16* | -4 | 17 | 11*
Cc1[nH]c(C)c(S(=O)(=O)N2CCN(c3ccccc3)CC2)c1C(=O)N1CCCCC1 | 5 | 1 | 3 | -5 | -1 | 3 | x | x
CC(C)Nc1ncnc2c1ncn2[C@H]1CN(C2CCCC2)C[C@@H](CO)O1 | -12 | -4 | x | x | 1 | x | x | x
Cn1ccsc1=NC(=O)c1cc(S(=O)(=O)N2CCOCC2)ccc1F | -2 | 3 | 20 | 9 | 3 | 0 | x | x
Cc1cc(C)c2c(N)c(C(=O)Nc3ccc([N+](=O)[O-])cc3)sc2n1 | 13 | -1 | -2 | 12 | 9.4* | -1 | 98* | 32*
CCCCNC(=O)N(O)C1N(/N=C/c2ccccc2F)C(=S)SC1(C)C (centres undefined) | -16 | 3 | -4 | 6 | 8.4* | -3 | 26* | 7
Cn1cc(Cc2ccc(C(=O)N3CCCCC3)cn2)c2ccccc21 | 2 | -7 | x | x | -1 | x | x | x
CCCn1c2ccccc2c2nnc(SCCN3CCOCC3)nc21 | 0 | 23 | 6 | 3 | 3 | 2 | x | x
CCC1Sc2ccc(S(=O)(=O)CCC(=O)NCc3ccco3)cc2NC1=O (centres undefined) | -5 | 2 | -10 | -2 | -1 | -1 | x | x
CCC(C)Sc1cc(-c2nc3ccc(C)cn3c2NCc2ccccc2)ccc1OC (centres undefined) | -16 | 36 | x | 44 | -5 | x | x | x
O=C(Cc1nc2ccccc2[nH]c1=O)c1ccccc1 | -9 | -4 | x | 16 | 8.8* | x | 140* | 53*
Nc1ccc2c(c1)C(=NO)c1cc([N+](=O)[O-])ccc1-2 | -26 | 25 | x | 42 | 13* | x | 79* | 35*
CCNc1cc2n(c(=O)n1)CCc1cc(OC)c(OC)cc1-2 | -10 | 8 | 14 | 11 | 9.9* | 3 | 6 | 5
Cc1nc(C)c(C(=O)OCC(=O)NCc2ccccc2Cl)s1 | -5 | 0 | 3 | -3 | -3 | -3 | x | x
S=C(NCCc1ccccc1)Nc1ccccn1 | 0 | -4 | -34 | -9 | 8.0* | -3 | 98* | 30*
Cc1cccc(NC(=O)Nc2ccccc2[N+](=O)[O-])n1 | -7 | 1 | 19 | 17 | 9.3* | -5 | 67* | 25*
CCc1cccc(CC)c1NC(=O)C(NS(=O)(=O)c1cccs1)c1ccccc1 (centres undefined) | 8 | 1 | 13 | 12 | -1 | -2 | x | x
SMILES | EBI2 block | CXCR6 block | APJ antagonist | CCR6 antag | GAA850 FXN act | APJ agonist | GAA30 counter | GAA850 confirm
N#Cc1c(Nc2ccccc2)sc(C(=O)c2ccc(F)cc2)c1N | 7 | 15 | 22 | 32 | 4 | -2 | x | x
Cc1nn(-c2ccccc2)c(Cl)c1/C=N/NC(=O)c1ccnn1C | 1 | -7 | -9 | -6 | 7.7* | 0 | 116* | 42*
COc1ccc(C=C(C#N)C(=O)c2ccccc2)cc1 | 0 | 6 | x | x | x | x | x | x
O=C(CNc1cccc2ccccc12)N/N=C/C(Br)=C/c1ccccc1 | 3 | 0 | -40 | -14 | 13* | 13 | -19 | 2
O=c1oc2cc(O)ccc2s1 | -1 | -11 | -1 | -2 | 9.6* | -3 | -4 | 16*
Cc1ccccc1CN1CCN(C2CCC2)CC1CCO (centres undefined) | -9 | 5 | 18 | -4 | 1 | -1 | x | x
O=C(CN1C(=O)NC2(CCCC2)C1=O)N1CCN(c2ccc(C(F)(F)F)cc2[N+](=O)[O-])CC1 | 8 | 0 | x | 10 | 1 | x | x | x
O=C(NCc1cccs1)c1ccc(N2CCCCC2)nc1 | -3 | -2 | -20 | -13 | 7.7* | -3 | 86* | 30*
C=CCOC(=O)C1=C(C)NC(SCC(=O)Nc2nccs2)=C(C#N)C1c1ccc(Cl)cc1 (centres undefined) | 23 | 20 | 14 | 20 | 9.6* | -4 | 14 | 8.9*
Nc1ccc(-c2nc3ccc(N)cc3[nH]2)cc1 | -13 | 9 | -28 | 3 | -2 | -2 | x | x
Cc1cccc(Oc2ccccc2NC(=O)CN2C(=O)NC3(CCCC3)C2=O)c1 | -1 | 2 | 17 | 4 | -1 | 7 | x | x
COC(=O)c1ccccc1NC(=O)CSc1nc2ccsc2c(=O)n1CCCCC(=O)O | -6 | -5 | x | x | 3 | x | x | x
O=C(Nc1ccc([N+](=O)[O-])cc1Cl)c1cc(Cl)ccc1O | -5 | 8 | 5 | 29 | -1 | 5 | x | x
CC(C)c1cc(C(=O)Nc2cc(Br)ccc2O)no1 | -1 | 2 | -13 | 7 | 9.9* | 1 | 97* | 33*
CC(=O)c1ccc(OCc2nnn(CC(=O)O)c2-c2ccccc2)cc1 | 1 | 1 | x | x | 0 | x | x | x
